The source made the active and inactive calls. The rule behind the calls is not given here.
What was measured:
[1] = target: T1, Prostaglandin E synthase (Mus musculus) (UniProt Q9JM51); test: Inhibition of mPGES-1 in mouse RAW264.7 cells using PGH2 as substrate assessed as inhibition of LPS-stimulated PGE2 production at 5 uM preincubated for 30 mins followed by substrate addition measured after 1 min by LC-MS/MS analysis; type: cell-based
T1 sequence (whole entry): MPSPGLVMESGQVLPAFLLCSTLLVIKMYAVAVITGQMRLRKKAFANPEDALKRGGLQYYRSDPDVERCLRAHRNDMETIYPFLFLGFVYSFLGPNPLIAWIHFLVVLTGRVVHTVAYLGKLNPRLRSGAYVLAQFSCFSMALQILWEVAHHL
Summary of the method: (§1)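 Microsomal fraction from HeLa, NIH-3T3 or RAW 264.7 cells, obtained by sonication and ultracentrifugation, resuspended in 0.1 M KPi pH 7.4 with 2.5 mM reduced GSH. Protein at 0.15 mg/mL (HeLa, NIH) or 0.3 mg/mL (RAW) incubated with compound 30 min on ice. Reaction started with 20 µM PGH₂, stopped after 1 min with FeCl₂/citric acid. PGE₂ quantified by SPE and LC–MS/MS. IC50 from four-parameter logistic fit of increasing concentrations.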

[2] = target: T2, Prostaglandin G/H synthase 2 (Homo sapiens) (UniProt P35354); test: Inhibition of LPS-stimulated COX2 in human whole blood assessed as reduction in PGE2 production by measuring remaining activity at 100 uM preincubated for 15 mins followed by LPS addition measured after 24 hrs by LC-MS/MS analysis
T2 sequence (whole entry): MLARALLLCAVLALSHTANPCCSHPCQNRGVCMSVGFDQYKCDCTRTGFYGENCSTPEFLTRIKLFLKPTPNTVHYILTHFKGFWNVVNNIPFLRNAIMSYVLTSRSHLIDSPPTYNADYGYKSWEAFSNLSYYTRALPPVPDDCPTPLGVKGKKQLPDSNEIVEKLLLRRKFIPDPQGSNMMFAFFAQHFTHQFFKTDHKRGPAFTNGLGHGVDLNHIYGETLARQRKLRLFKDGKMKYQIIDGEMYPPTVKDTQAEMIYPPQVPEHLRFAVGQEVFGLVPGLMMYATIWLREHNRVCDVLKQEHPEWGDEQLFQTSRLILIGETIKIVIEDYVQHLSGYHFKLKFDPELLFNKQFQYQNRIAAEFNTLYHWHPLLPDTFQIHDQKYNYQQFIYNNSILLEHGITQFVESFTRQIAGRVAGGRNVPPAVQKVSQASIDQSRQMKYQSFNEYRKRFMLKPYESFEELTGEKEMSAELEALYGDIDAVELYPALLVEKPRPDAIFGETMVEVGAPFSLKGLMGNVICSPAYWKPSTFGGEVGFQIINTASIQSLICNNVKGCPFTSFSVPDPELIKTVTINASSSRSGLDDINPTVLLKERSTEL
Summary of the method: (§2)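 Heparinized human whole blood (500 µL) mixed with compound in DMSO, with acetylsalicylic acid added to block COX-1, held 15 min at 37 °C, then stimulated with LPS in autologous plasma to induce COX-2/mPGES-1. After 24 h at 37 °C, samples chilled 5 min on ice; plasma collected, prostaglandins extracted and measured by LC–MS/MS. Remaining activity given relative to vehicle control.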

[3] = target: T3, Prostaglandin E synthase (Homo sapiens) (UniProt O14684); test: Inhibition of mPGES-1 in human HeLa cells using PGH2 as substrate assessed as inhibition of IL-1beta/TNFalpha-stimulated PGE2 production at 100 uM after 24 hrs by LC-MS/MS analysis; type: cell-based
T3 sequence (whole entry): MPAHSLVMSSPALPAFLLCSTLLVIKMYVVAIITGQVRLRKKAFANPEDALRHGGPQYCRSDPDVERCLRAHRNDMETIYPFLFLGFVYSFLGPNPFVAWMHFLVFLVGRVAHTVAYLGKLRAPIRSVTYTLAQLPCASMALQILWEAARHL
Summary of the method: (§3)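 HeLa cells (2 × 10⁴ per well) grown 24 h at 37 °C, then given fresh medium with 1 ng/mL IL-1b + 5 ng/mL TNFa (or PBS for unstimulated control) plus compound (1, 10 or 100 µM) or DMSO for 24 h at 37 °C. Supernatant mixed with H₃PO₄, EDTA and deuterated internal standards; PGE₂ measured by SPE and LC–MS/MS.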

[4] = target: T2, Prostaglandin G/H synthase 2 (Homo sapiens); test: Inhibition of LPS-stimulated COX2 in human whole blood assessed as reduction in PGF2alpha production by measuring remaining activity at 100 uM preincubated for 15 mins followed by LPS addition measured after 24 hrs by LC-MS/MS analysis; summary of the method: as §2
[5] = target: T3, Prostaglandin E synthase (Homo sapiens); test: Inhibition of mPGES-1 in human HeLa cells using PGH2 as substrate assessed as inhibition of IL-1beta/TNFalpha-stimulated PGE2 production at 1 to 10 uM after 24 hrs by LC-MS/MS analysis; type: cell-based; summary of the method: as §3
[6] = target: T1, Prostaglandin E synthase (Mus musculus); test: Inhibition of mPGES-1 in Swiss mouse NIH/3T3 cells using PGH2 as substrate assessed as inhibition of IL-1beta/TNFalpha-stimulated PGE2 production at 5 uM preincubated for 30 mins followed by substrate addition measured after 1 min by LC-MS/MS analysis; type: cell-based; summary of the method: as §1
[7] = target: T4, Prostaglandin G/H synthase 1 (Ovis aries) (UniProt P05979); test: Inhibition of ovine COX1 using […] at 10 uM by LC-MS/MS analysis
T4 sequence (whole entry): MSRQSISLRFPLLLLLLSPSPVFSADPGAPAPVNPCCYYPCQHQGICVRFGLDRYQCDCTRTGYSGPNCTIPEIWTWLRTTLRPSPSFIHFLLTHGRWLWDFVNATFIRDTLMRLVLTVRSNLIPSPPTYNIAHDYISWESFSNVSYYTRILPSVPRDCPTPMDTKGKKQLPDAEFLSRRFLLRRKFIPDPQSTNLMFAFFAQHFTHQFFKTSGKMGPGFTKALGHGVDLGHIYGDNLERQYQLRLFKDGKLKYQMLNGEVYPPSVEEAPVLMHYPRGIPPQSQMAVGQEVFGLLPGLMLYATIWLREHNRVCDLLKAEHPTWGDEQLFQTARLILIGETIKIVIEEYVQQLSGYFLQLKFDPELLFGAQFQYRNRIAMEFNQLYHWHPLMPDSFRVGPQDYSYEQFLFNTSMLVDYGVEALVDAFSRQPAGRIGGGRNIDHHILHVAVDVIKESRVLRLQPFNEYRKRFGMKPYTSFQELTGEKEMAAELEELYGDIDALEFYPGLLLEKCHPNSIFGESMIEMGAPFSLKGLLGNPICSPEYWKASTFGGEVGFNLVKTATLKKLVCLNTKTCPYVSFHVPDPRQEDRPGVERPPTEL
Summary of the method: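 Ovine COX-1 and recombinant human COX-2 tested directly with a commercial COX inhibitor screening kit, following the manufacturer's protocol. COX-derived PGH₂ reduced with SnCl₂; the resulting PGE₂, PGD₂ and PGF₂a diluted in MeOH, spiked with deuterated internal standards and quantified by SPE and LC–MS/MS.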

Compound | inhibition [1] [%] | Activity [2] [%] | inhibition [3] | Activity [4] [%] | inhibition [5] | inhibition [6] [%] | inhibition [7] [%]
O=C(O)c1ccc(S(=O)(=O)N(Cc2ccccc2)c2ccc(Oc3ccccc3)cc2)cc1 | 74.7 | 66.8 | Active | 86.8 | inactive | 71.2 | 12.4
COc1ccc(CN(CC2CCCCC2)S(=O)(=O)c2ccc(C(=O)O)cc2)cc1 |  | 39 | Active | 114 | inactive | 48.5 | 10.3

Results, then the compound that gave them:

inhibition [1] [%] | Activity [2] [%] | inhibition [3] | Activity [4] [%] | inhibition [5] | inhibition [6] [%] | inhibition [7] [%] | Compound
71.4 | 88.7 | Active | 92.5 | inactive | 65.1 | 0.3 | O=C(O)c1ccc(S(=O)(=O)N(Cc2ccccc2)Cc2ccc(Oc3ccccc3)cc2)cc1
 | 61.2 | Active | 90.9 | inactive | 67.9 | < 0 | O=C(O)c1ccc(S(=O)(=O)N(Cc2ccccc2)Cc2ccc(Nc3ccccc3)cc2)cc1
29.8 | 74.4 | Active | 107 | inactive | 10.6 | < 0 | COc1ccc(CN(Cc2ccccc2)S(=O)(=O)c2ccc(C(=O)O)cc2)cc1
